Results as given in ChEMBL document CHEMBL1134661, “N-Benzylpolyamines as vectors of boron and fluorine for cancer therapy and imaging: synthesis and biological evaluation” (J Med Chem, 2001).
pIC50: −log10 of the molar value.

Experiments:
Nucleic Acid = experiment: DNA binding affinity (conc to decrease the fluorescence of the ethidium bromide-DNA complex by 50%); assay type: nucleic-acid assay, Bos taurus
CHO [1] = experiment: Compound was tested for accumulation in CHO cells by HPLC at 50 uM dose; assay type: functional, Cricetulus griseus
In short: (§1)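 CHO or polyamine-transport-deficient CHO-MG cells (proline 2 µg/mL added for CHO-MG), RPMI 1640 with 10% FCS, 37 °C, 5% CO2; seeded at 5 × 10⁴ cells/mL, derivative added 24 h later for 24 h; trypsin/EDTA harvest, three PBS washes, sonication in 0.2 N perchloric acid; derivative measured by ion-pair reversed-phase HPLC with o-phthalaldehyde/N-acetylcysteine fluorescence; per mg protein (Folin); mean ± SD.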

[2] = Compound was tested for accumulation of (50 uM) boronated polyamines in rat C6 glioblastoma cells; assay type: functional
In short: (§2)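 Rat C6, human U251 glioblastoma or murine B16 melanoma cells exposed 24 h to 50 µM boron-containing derivative, either directly or after 24 h preincubation with 5 mM DFMO; washed cells sonicated in 0.2 N perchloric acid, derivative quantified by ion-pair reversed-phase HPLC with o-phthalaldehyde fluorescence detection, normalized to protein; mean ± SD.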

3LL cell line [3] = experiment: Effect on the growth of 3LL cells was evaluated using an MTT assay at 48 hour incubation; assay type: functional, cell-based; conditions: Mus musculus
3LL cell line [4] = experiment: Effect on the growth of 3LL cells was evaluated using an MTT assay at 72 hour incubation; assay type: functional, cell-based; conditions: Mus musculus
[5] = Compound was tested for accumulation of (50 uM) boronated polyamines in murine B16 melanoma cells; assay type: functional; in short: as §2
[6] = Compound was tested for accumulation of (50 uM) boronated polyamines in rat C6 glioblastoma cells incubated with 5 mM DFMO; assay type: functional; in short: as §2
3LL cell line [7] = experiment: accumulation of compound in 3LL cells was measured without DFMO by HPLC at 10 uM dose; assay type: functional, Mus musculus
In short: (§3)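 3LL cells exposed 24 h to derivative, BSH or BPA, with or without prior 24 h incubation with 5 mM DFMO; intracellular drug measured by ion-pair reversed-phase HPLC with o-phthalaldehyde fluorescence, or cellular boron by ICP-AES, per mg protein; mean ± SD; Student's t-test, p < 0.01.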

3LL cell line [8] = experiment: spermine levels in 3LL cells after the treatment of 250 uM of Compound; assay type: functional, cell-based; conditions: Mus musculus
In short: (§4)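 3LL cells incubated 24 h with derivative, some after 24 h pretreatment with 5 mM DFMO; perchloric acid extracts analyzed for putrescine, spermidine and spermine by ion-pair reversed-phase HPLC with o-phthalaldehyde post-column fluorescence, normalized to protein (Folin); mean ± SD.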

3LL cell line [9] = experiment: Effect on the growth of 3LL cells by DFMO pretreatment at 48 hr incubation; assay type: functional, cell-based; conditions: Mus musculus
In short: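 3LL cells given 5 mM DFMO 24 h after seeding for a 24 h preincubation, then 48 h with spermidine or derivative; MTT readout; growth expressed relative to cells treated with DFMO only; mean ± SEM.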

[10] = Compound was tested for accumulation of (50 uM) boronated polyamines in murine B16 melanoma cells ncubated with 5 mM DFMO; assay type: functional; in short: as §2
3LL cell line [11] = experiment: spermidine levels in 3LL cells after the treatment of 50 uM of Compound; assay type: functional, cell-based; conditions: Mus musculus; in short: as §4
3LL cell line [12] = experiment: spermine levels in 3LL cells after the treatment of 50 uM of Compound; assay type: functional, cell-based; conditions: Mus musculus; in short: as §4
U-251 [13] = experiment: Compound was tested for accumulation of (50 uM) boronated polyamines in human U251 glioblastoma cells incubated with 5 mM DFMO; assay type: functional; in short: as §2
U-251 [14] = experiment: Compound was tested for accumulation of (50 uM) boronated polyamines in human U251 glioblastoma cells; assay type: functional; in short: as §2
3LL cell line [15] = experiment: putrescine levels in 3LL cells after the treatment of 250 uM of Compound; assay type: functional, cell-based; conditions: Mus musculus; in short: as §4
CHO-MG [16] = experiment: Compound was tested for accumulation in CHO-MG cells by HPLC at 50 uM dose; assay type: functional, Cricetulus griseus; in short: as §1
3LL cell line [17] = experiment: accumulation of compound in 3LL cells was measured without DFMO by HPLC at 50 uM dose; assay type: functional, Mus musculus; in short: as §3
3LL cell line [18] = experiment: accumulation of compound in 3LL cells was measured with DFMO by ICP-AES at 50 uM dose; assay type: functional, Mus musculus; in short: as §3
3LL cell line [19] = experiment: accumulation of compound in 3LL cells was measured with DFMO by HPLC at 50 uM dose; assay type: functional, Mus musculus; in short: as §3
3LL cell line [20] = experiment: accumulation of compound in 3LL cells was measured with DFMO by HPLC at 10 uM dose; assay type: functional, Mus musculus; in short: as §3
3LL cell line [21] = experiment: accumulation of compound in 3LL cells was measured without DFMO by ICP-AES at 50 uM dose; assay type: functional, Mus musculus; in short: as §3
3LL cell line [22] = experiment: spermidine levels in 3LL cells after the treatment of 250 uM of Compound; assay type: functional, cell-based; conditions: Mus musculus; in short: as §4
3LL cell line [23] = experiment: spermine levels in 3LL cells after the treatment of 10 uM of Compound; assay type: functional, cell-based; conditions: Mus musculus; in short: as §4
3LL cell line [24] = experiment: accumulation of compound in 3LL cells was measured without DFMO by HPLC at 250 uM dose; assay type: functional, Mus musculus; in short: as §3
3LL cell line [25] = experiment: accumulation of compound in 3LL cells was measured with DFMO by HPLC at 250 uM dose; assay type: functional, Mus musculus; in short: as §3
CHO-MG [26] = experiment: Compound was tested for accumulation in CHO-MG cells by HPLC at 250 uM dose; assay type: functional, Cricetulus griseus; in short: as §1
CHO [27] = experiment: Compound was tested for accumulation in CHO cells by HPLC at 250 uM dose; assay type: functional, Cricetulus griseus; in short: as §1

## NCCCCN [PUTRESCINE]
Nucleic Acid
  pIC50: < 1.96

## Cl.NCCCCNCc1ccc(B(O)O)cc1
CHO [1]
  Accumulation: 5.76 nM (mg of protein)-1
[2]
  Activity: 0.09 nM (mg of protein)-1
3LL cell line [3]
  pIC50: < 3.00
3LL cell line [4]
  pIC50: < 3.00
[5]
  Accumulation: 5.77 nM (mg of protein)-1
[6]
  Accumulation: 0.41 nM (mg of protein)-1
3LL cell line [7]
  Activity: 0.52 nM (mg of protein)-1
3LL cell line [8]
  Level (nM (mg of protein)-1): 7.66
3LL cell line [9]
  pIC50: < 4.30
[10]
  Accumulation: 20.41 nM (mg of protein)-1
3LL cell line [11]
  Level (nM (mg of protein)-1): 1.07
3LL cell line [12]
  Level (nM (mg of protein)-1): 7.52
U-251 [13]
  Accumulation: 0.22 nM (mg of protein)-1
U-251 [14]
  Accumulation: 0.21 nM (mg of protein)-1
3LL cell line [15]
  Level (nM (mg of protein)-1): 1.31
CHO-MG [16]
  Accumulation: 0.51 nM (mg of protein)-1
Nucleic Acid
  pIC50: 2.86
3LL cell line [17]
  Activity: 1.32 nmol/mg protein
3LL cell line [18]
  Activity: 6.73 nM (mg of protein)-1
3LL cell line [19]
  Activity: 8.44 nM (mg of protein)-1
3LL cell line [20]
  Activity: 3.37 nM (mg of protein)-1
3LL cell line [21]
  Activity: 1.29 nM (mg of protein)-1
3LL cell line [22]
  Level (nM (mg of protein)-1): 2.28

## Cl.NCCCCNCCCNCc1ccccc1
CHO [1]
  Accumulation: 17.58 nM (mg of protein)-1
3LL cell line [3]
  pIC50: 4.51
3LL cell line [4]
  pIC50: 5.03
3LL cell line [7]
  Activity: 9 nM (mg of protein)-1
3LL cell line [9]
  pIC50: 4.92
Nucleic Acid
  pIC50: 3.97
3LL cell line [23]
  Level (nM (mg of protein)-1): 7.23
3LL cell line [20]
  Activity: 23.67 nM (mg of protein)-1

## CC1(C)COB(c2cccc(CN(CCCN)CCCCN)c2)OC1.Cl
3LL cell line [24]
  Activity: 4.52 nM (mg of protein)-1
3LL cell line [25]
  Activity: 3.93 nM (mg of protein)-1
CHO-MG [26]
  Accumulation: 3.71 nM (mg of protein)-1
CHO [27]
  Accumulation: 5.65 nM (mg of protein)-1

## Cl.NCCCCNCc1ccc(F)cc1
CHO [1]
  Accumulation: 0.9 nM (mg of protein)-1
3LL cell line [3]
  pIC50: 3.25
3LL cell line [4]
  pIC50: 3.33
3LL cell line [9]
  pIC50: < 5.00
3LL cell line [11]
  Level (nM (mg of protein)-1): 0.92
3LL cell line [12]
  Level (nM (mg of protein)-1): 11
CHO-MG [16]
  Accumulation: 0.45 nM (mg of protein)-1
Nucleic Acid
  pIC50: < 2.52
3LL cell line [17]
  Activity: 0.55 nmol/mg protein
3LL cell line [19]
  Activity: 1.31 nM (mg of protein)-1
